# ChEMBL document CHEMBL4020844, “Regio- and Stereospecific Synthesis of Oridonin D-Ring Aziridinated Analogues for the Treatment of Triple-Negative Breast Cancer via Mediated Irreversible Covalent Warheads” (J Med Chem, 2018)
# Calls of active or inactive are those of the source. The calls are words filed in the database; no cut-off is given here.
# Key:
# [1] = Drug level in pH 7.4 deuterated phosphate buffer treated with oridonin at 10 mg up to 10 mins in presence of 1.5 to 2 equiv of GSH by HRMS analysis
# [2] = Glutathione reactivity in pH 7.4 deuterated phosphate buffer assessed as reaction half life at 10 mg up to 24 hrs in presence of 1.5 to 2 equiv of GSH by 1H NMR analysis; format: physicochemical; details: pH 7.4, 24 h
# [3] = Glutathione reactivity in pH 7.4 deuterated phosphate buffer assessed as GSH adduct formation at 10 mg after 5 hrs in presence of 1.5 to 2 equiv of GSH by HRMS analysis
# [4] = Stability in human microsomes; format: ADME, Microsome
# [5] = Stability in rat microsomes; format: ADME, Microsome
# [6] = Stability in mouse microsomes; format: ADME, Microsome
# [7] = tested on: Plasma; experiment: Stability in human plasma up to 5 hrs; format: ADME, cell-free
# [8] = tested on: Plasma; experiment: Stability in rat plasma up to 5 hrs; format: ADME, cell-free
# [9] = tested on: Plasma; experiment: Stability in mouse plasma up to 5 hrs; format: ADME, cell-free
# [10] = Glutathione reactivity in pH 7.4 deuterated phosphate buffer assessed as reaction half life at 10 mg up to 10 mins in presence of 1.5 to 2 equiv of GSH by 1H NMR analysis; format: physicochemical
# [11] = Glutathione reactivity in pH 7.4 deuterated phosphate buffer assessed as GSH adduct formation at 10 mg up to 10 mins in presence of 1.5 to 2 equiv of GSH by HRMS analysis
# [12] = Toxicity in ip dosed ddYS mouse implanted with mouse ehrlich carcinoma cells administered once daily for 7 consecutive days measured for 40 days; format: organism-based; details: in vivo
# [13] = tested on: MDA-MB-231; experiment: Antiproliferative activity against human MDA-MB-231 cells after 72 hrs by MTT assay; format: functional, cell-based
# Outline: (§1)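 MTT proliferation assay. Cells were seeded at 1 × 10^4 per well and exposed to DMSO or compound at 0.1, 0.33, 1.0, 3.3 and 10 μM for 72 h. MTT reagent was added, and OD at 560 nm was read after 1 h at 37°C. Each concentration was tested in quadruplicate wells.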
# [14] = tested on: MCF7; experiment: Antiproliferative activity against human MCF7 cells after 72 hrs by MTT assay; format: functional, cell-based; outline: as §1
# [15] = tested on: MDA-MB-231; experiment: Antitumor activity against human MDA-MB-231 cells xenografted in nude mouse assessed as tumor growth inhibition at 10 mg/kg, ip daily for 10 days; format: functional, organism-based
# Outline: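 Orthotopic model: female nude mice, 6–8 weeks old. MDA-MB-231 cells (1.0 × 10^6 in PBS) were injected into the no. 3 mammary fat pad, and mice were randomized into 4 groups. Once tumors reached 80–100 mm3, mice received 10 or 15 mg/kg daily by intraperitoneal injection in DMSO vehicle. Tumor volume (0.5 × L × W2) and body weight were measured daily. Mean ± SEM.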
# [16] = Drug level in pH 7.4 deuterated phosphate buffer treated with (2R,3'S,3a'R,3a1'R,6a'R,7'S,11'S,11a'S)-7',11'-Dihydroxy-5',5',8',8'-tetramethyldecahydro-2'H-spiro[aziridine-2,15'-[6a,11a]-(epoxymethano)[3,3a1]ethanophenanthro[1,10-de][1,3]dioxin]-14'-one at 10 mg after 5 hrs in presence of 1.5 to 2 equiv of GSH by HRMS analysis
# [17] = Antiproliferative activity against human LX2 cells by alamar blue assay; format: functional, cell-based; details: LX-2
# [18] = Potency index, ratio of oridonin IC50 to compound IC50 for human LX2 cells; format: functional
# [19] = Glutathione reactivity in pH 7.4 deuterated phosphate buffer at 10 mg after 20 hrs in presence of 1.5 to 2 equiv of GSH by 1H NMR analysis
# [20] = Drug level in pH 7.4 deuterated phosphate buffer treated with (2R,3'S,3a'R,3a1'R,6a'R,7'S,11'S,11a'S)-1-Acryloyl-7',11'-dihydroxy-5',5',8',8'-tetramethyldecahydro-2'H-spiro[aziridine-2,15'-[6a,11a](epoxymethano)[3,3a1]ethanophenanthro[1,10-de][1,3]-dioxin]-14'-one at 10 mg after 1 hr in presence of 1.5 to 2 equiv of GSH by HRMS analysis
compound,measurement,setting,value
CC1(C)CC[C@H](O)[C@]23CO[C@@](O)([C@@H](O)[C@H]12)[C@]12C(=O)C(CSCC(NC(=O)CC[C@H](N)C(=O)O)C(=O)NCC(=O)O)[C@H](CC[C@@H]31)[C@H]2O (some centres undefined),Drug metabolism,[1],Metabolite detected
CC1(C)O[C@@H]2[C@H]3CC[C@H]4[C@@]56CO[C@@](O1)([C@@H](O)[C@@H]5C(C)(C)CC[C@@H]6O)[C@@]24C(=O)C31CN1 (some centres undefined),t1/2,[2],4 to 6 h
same,Drug metabolism,[3],Metabolite detected
same,Stability,[4],Stable
same,Stability,[5],Stable
same,Stability,[6],Stable
same,Stability,[7],Stable
same,Stability,[8],Stable
same,Stability,[9],Stable
C=C1C(=O)[C@]23[C@H](O)[C@H]1CC[C@H]2[C@@]12CO[C@]3(O)[C@@H](O)[C@@H]1C(C)(C)CC[C@@H]2O [ORIDONIN],half-life,"[10]; deuterated phosphate buffer with glutathione (GSH), pH 7.4",< 1 min
same,Drug metabolism,[11],Metabolite detected
same,LD50 at 960 h,[12],37.5 mg/kg
same,Stability,[4],Stable
same,Stability,[5],Stable
same,Stability,[6],Stable
same,Stability,[7],Stable
same,Stability,[8],Stable
same,Stability,[9],Stable
same,IC50,"[13]; MDA-MB-231, 72 h",29.4 µM
same,IC50,"[14]; MCF7, 72 h",6.72 µM
same,TGI,[15],Active
C=CCNc1nc2c(s1)CC(C)(C)[C@H]1[C@H](O)[C@]3(O)OC[C@@]21[C@@H]1CC[C@@H]2[C@@H](O)[C@@]13C(=O)C21CN1C(=O)OCC1c2ccccc2-c2ccccc21 (some centres undefined),Activity,[13],Active
same,Activity,[14],Active
CC1(C)O[C@@H]2[C@H]3CC[C@H]4[C@@]56CO[C@@](O1)([C@@H](O)[C@@H]5C(C)(C)CC[C@@H]6O)[C@@]24C(=O)C3(N)CSCC(NC(=O)CC[C@H](N)C(=O)O)C(=O)NCC(=O)O (some centres undefined),Drug metabolism,[16],Metabolite detected
C=C1C(=O)[C@@]23[C@@H]4OC(C)(C)O[C@@]25OC[C@@]2([C@H]([C@@H]5O)C(C)(C)CC[C@@H]2O)[C@@H]3CC[C@@H]14,t1/2,"[10]; gsh, pH 7.4, 10 min",< 1 min
C=C1C(=O)[C@]23[C@H](OC(=O)[C@H](C)N)[C@H]1CC[C@H]2[C@@]12CO[C@@]3(O)[C@@H](O)[C@@H]1C(C)(C)CC[C@@H]2O.O=C(O)C(F)(F)F,Drug metabolism,"[10]; in vitro, pH 7.4, 10 min",Metabolite_Detected
C=C1C(=O)[C@]23[C@H](O)[C@H]1CC[C@H]2[C@]12C=CCC(C)(C)[C@H]1[C@H](O)[C@]3(O)OC2,IC50,[17],0.49 µM
same,Ratio IC50,[18],10
O=C(O)C1CN1 (centres undefined),Drug metabolism,[19],Metabolite detected
CC1(C)O[C@@H]2[C@H]3CC[C@H]4[C@@]56CO[C@@](O1)([C@@H](O)[C@@H]5C(C)(C)CC[C@@H]6O)[C@@]24C(=O)C31CN1C(=O)CCSC[C@H](NC(=O)CC[C@H](N)C(=O)O)C(=O)NCC(=O)O (some centres undefined),Drug metabolism,[20],Metabolite detected
C=CCNc1nc2c(s1)CC(C)(C)[C@H]1[C@H](O)[C@]3(O)OC[C@@]21[C@@H]1CC[C@@H]2[C@@H](O)[C@@]13C(=O)C21CN1 (some centres undefined),Activity,[13],Active
same,Activity,[14],Active
CCC(=O)N1CC12C(=O)[C@@]13[C@@H]4OC(C)(C)O[C@@]15OC[C@@]1([C@H]([C@@H]5O)C(C)(C)CC[C@@H]1O)[C@@H]3CC[C@H]42 (some centres undefined),Activity,[13],inactive
same,Activity,[14],inactive
